This note sets out measurements from PMC4312754 (Neuropharmacology, 2014).

The structures appear in SMILES notation. Residue numbers refer to the chain shown, from its start.

Common to all, as to experiment: two-electrode voltage clamp, Xenopus oocytes
Holding throughout (format): cell-based
For orientation: In two-electrode clamp one electrode senses voltage and the other passes current.

In assay [1] the target is T1, 5-HT3AB receptor (Homo sapiens, UniProt O95264+P46098, P46098:E124Q).
T1 sequence (P46098 24-478 E124Q): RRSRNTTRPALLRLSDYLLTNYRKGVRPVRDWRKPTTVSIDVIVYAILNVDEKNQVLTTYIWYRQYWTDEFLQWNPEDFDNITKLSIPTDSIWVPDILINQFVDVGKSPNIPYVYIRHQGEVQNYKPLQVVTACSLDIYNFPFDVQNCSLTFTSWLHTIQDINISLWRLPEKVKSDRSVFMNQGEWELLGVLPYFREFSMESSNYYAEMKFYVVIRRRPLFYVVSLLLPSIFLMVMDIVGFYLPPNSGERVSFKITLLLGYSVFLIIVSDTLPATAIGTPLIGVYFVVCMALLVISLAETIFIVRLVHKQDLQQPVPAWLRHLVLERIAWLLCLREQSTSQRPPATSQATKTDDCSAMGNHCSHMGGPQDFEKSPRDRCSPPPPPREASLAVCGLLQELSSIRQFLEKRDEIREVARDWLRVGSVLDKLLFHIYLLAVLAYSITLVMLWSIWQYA
T1 sequence (O95264 22-441): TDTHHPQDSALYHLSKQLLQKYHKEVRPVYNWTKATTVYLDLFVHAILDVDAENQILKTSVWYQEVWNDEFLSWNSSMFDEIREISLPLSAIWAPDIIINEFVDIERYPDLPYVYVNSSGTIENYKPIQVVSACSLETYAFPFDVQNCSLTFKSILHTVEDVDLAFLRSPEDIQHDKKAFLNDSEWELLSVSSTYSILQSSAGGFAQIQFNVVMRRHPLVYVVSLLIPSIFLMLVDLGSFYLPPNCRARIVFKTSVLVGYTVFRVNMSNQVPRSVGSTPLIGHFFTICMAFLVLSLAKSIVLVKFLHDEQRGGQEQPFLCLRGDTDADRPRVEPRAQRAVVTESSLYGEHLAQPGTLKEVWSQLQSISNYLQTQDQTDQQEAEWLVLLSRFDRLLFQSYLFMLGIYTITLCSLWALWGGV
An outline of the steps:
(§1)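 Human 5-HT3A and 5-HT3B subunits with point mutations were used. Defolliculated stage V–VI Xenopus oocytes were injected with 5–25 ng mRNA and incubated 24–72 h at 18 °C. Recordings were at 22–25 °C, holding at −60 mV. Agonist in Ca2+-free ND96 (pH 7.5) was applied for 15 s, then washed 116 s.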

For assay [2], the target named is T2, 5-HT3AB receptor (Homo sapiens, UniProt O95264+P46098, P46098:Y148A).
T2 sequence (P46098 24-478 Y148A): T1 sequence (P46098 24-478 E124Q) with Q101E, Y125A
T2 sequence (O95264 22-441): T1 sequence (O95264 22-441)
An outline of the steps: as §1

For assay [3], the target named is T3, 5-HT3AB receptor (Homo sapiens, UniProt O95264+P46098, O95264:Y146A).
T3 sequence (P46098 24-478): T1 sequence (P46098 24-478 E124Q) with Q101E
T3 sequence (O95264 22-441 Y146A): T1 sequence (O95264 22-441) with Y125A
An outline of the steps: as §1

The target in assay [4] is T4, 5-HT3AB receptor (Homo sapiens, UniProt O95264+P46098, O95264:E122Q/P46098:E124Q).
T4 sequence (P46098 24-478 E124Q): T1 sequence (P46098 24-478 E124Q)
T4 sequence (O95264 22-441 E122Q): T1 sequence (O95264 22-441) with E101Q
An outline of the steps: as §1

Assay [5] addresses T5, 5-HT3AB receptor (Homo sapiens, UniProt O95264+P46098, O95264:E122A).
T5 sequence (P46098 24-478): T1 sequence (P46098 24-478 E124Q) with Q101E
T5 sequence (O95264 22-441 E122A): T1 sequence (O95264 22-441) with E101A
An outline of the steps:
as §1

Assay [6] has as its target T6, 5-HT3A receptor (homomeric) (Homo sapiens, UniProt P46098, Y148A).
T6 sequence (P46098 24-478 Y148A): T1 sequence (P46098 24-478 E124Q) with Q101E, Y125A

Assay [7] concerns the target T7, 5-HT3AB receptor (Homo sapiens, UniProt O95264+P46098, O95264:E122Q/O95264:Y146A).
T7 sequence (P46098 24-478): T1 sequence (P46098 24-478 E124Q) with Q101E
T7 sequence (O95264 22-441 E122Q/Y146A): T1 sequence (O95264 22-441) with E101Q, Y125A
A digest of the protocol: as §1

Assay [8] addresses T8, 5-HT3AB receptor (Homo sapiens, UniProt O95264+P46098, O95264:E122Q).
T8 sequence (P46098 24-478): T1 sequence (P46098 24-478 E124Q) with Q101E
T8 sequence (O95264 22-441 E122Q): T1 sequence (O95264 22-441) with E101Q
A digest of the protocol:
as §1

Usually EC50 stands for the midpoint of the concentration-response curve. The low end stands for greater potency, the high end for weaker potency.

With `N=C(N)NC(=N)Nc1cccc(Cl)c1` [mCPBG], the EC50 worked out at 3 ± 0.7 µM in assay [1]; 11.2 ± 0.6 µM in assay [2]; 4.3 ± 0.3 µM in assay [3]; 2.4 ± 0.4 µM in assay [4]; 2.4 ± 0.1 µM in assay [5]; 24.7 ± 0.9 µM in assay [6]. In addition, the EC50 was determined as 3.5 ± 0.1 µM in assay [7] and 2.3 ± 0.1 µM in assay [8].
